Calls of active or inactive are those of the source. The rule behind the calls is not given here.
How the values were obtained:
Cytochrome P450 3A4 = Cytochrome P450 3A4 (Homo sapiens, UniProt P08684); assay: Inhibition of human recombinant CYP3A4 expressed in baculovirus-infected insect cells preincubated for 15 mins followed by substrate addition measured after 30 mins by luminescence assay; type: ADME; settings: recombinant enzyme, 0.5 h
Cytochrome P450 2C8 = target: T1, Cytochrome P450 2C8 (Homo sapiens, UniProt P10632); assay: Inhibition of human recombinant CYP2C8 expressed in baculovirus-infected insect cells preincubated for 15 mins followed by substrate addition measured after 30 mins by luminescence assay; type: ADME; settings: recombinant enzyme, 0.5 h
T1 sequence (P10632 whole entry): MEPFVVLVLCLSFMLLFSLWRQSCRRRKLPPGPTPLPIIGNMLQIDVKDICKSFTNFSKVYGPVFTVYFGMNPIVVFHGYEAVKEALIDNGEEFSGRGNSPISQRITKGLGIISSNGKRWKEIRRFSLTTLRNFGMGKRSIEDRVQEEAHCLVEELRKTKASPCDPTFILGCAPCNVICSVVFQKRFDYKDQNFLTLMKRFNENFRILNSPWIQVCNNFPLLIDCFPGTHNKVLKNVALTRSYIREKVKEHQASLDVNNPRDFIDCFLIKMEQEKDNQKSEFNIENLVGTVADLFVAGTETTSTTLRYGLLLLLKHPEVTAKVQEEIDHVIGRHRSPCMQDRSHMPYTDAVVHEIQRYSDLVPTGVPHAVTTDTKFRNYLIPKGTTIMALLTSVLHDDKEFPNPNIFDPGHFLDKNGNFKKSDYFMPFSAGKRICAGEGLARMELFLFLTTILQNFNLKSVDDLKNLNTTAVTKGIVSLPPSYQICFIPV

Plasmodium falciparum [1] = assay: Antimalarial activity against Plasmodium falciparum K1 infected in human RBC after 72 hrs by hypoxanthine incorporation assay in presence of serum albumin; type: functional, organism-based; settings: for IC50: K1, 72 h
Method in brief: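 Mixture of drug, human red blood cells and P. falciparum incubated 3 days (72 h) with serum albumin present; growth read as hypoxanthine incorporation.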

Cytochrome P450 2C19 = Cytochrome P450 2C19 (Homo sapiens, UniProt P33261); assay: Inhibition of human recombinant CYP2C19 expressed in baculovirus-infected insect cells preincubated for 15 mins followed by substrate addition measured after 30 mins by luminescence assay; type: ADME; settings: recombinant enzyme, 0.5 h
Cytochrome P450 2C19, sequence (P33261 whole entry): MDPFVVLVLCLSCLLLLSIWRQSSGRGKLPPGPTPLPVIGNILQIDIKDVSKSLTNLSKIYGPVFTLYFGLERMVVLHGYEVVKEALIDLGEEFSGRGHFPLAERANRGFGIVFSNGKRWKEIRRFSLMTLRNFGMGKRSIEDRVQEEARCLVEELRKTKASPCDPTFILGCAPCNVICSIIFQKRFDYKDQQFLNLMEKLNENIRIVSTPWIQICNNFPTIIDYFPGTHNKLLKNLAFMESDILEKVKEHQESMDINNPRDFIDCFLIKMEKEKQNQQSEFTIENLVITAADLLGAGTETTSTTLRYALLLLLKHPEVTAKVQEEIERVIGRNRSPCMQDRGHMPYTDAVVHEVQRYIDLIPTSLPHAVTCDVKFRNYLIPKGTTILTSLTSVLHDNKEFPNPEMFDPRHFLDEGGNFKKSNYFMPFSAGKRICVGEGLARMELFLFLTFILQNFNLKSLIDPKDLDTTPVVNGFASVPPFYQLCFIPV

[2] = target: Voltage-gated inwardly rectifying potassium channel KCNH2 (Homo sapiens, UniProt Q12809); assay: Inhibition of human ERG expressed in CHO cells; type: cell-based
Voltage-gated inwardly rectifying potassium channel KCNH2, sequence (Q12809 whole entry): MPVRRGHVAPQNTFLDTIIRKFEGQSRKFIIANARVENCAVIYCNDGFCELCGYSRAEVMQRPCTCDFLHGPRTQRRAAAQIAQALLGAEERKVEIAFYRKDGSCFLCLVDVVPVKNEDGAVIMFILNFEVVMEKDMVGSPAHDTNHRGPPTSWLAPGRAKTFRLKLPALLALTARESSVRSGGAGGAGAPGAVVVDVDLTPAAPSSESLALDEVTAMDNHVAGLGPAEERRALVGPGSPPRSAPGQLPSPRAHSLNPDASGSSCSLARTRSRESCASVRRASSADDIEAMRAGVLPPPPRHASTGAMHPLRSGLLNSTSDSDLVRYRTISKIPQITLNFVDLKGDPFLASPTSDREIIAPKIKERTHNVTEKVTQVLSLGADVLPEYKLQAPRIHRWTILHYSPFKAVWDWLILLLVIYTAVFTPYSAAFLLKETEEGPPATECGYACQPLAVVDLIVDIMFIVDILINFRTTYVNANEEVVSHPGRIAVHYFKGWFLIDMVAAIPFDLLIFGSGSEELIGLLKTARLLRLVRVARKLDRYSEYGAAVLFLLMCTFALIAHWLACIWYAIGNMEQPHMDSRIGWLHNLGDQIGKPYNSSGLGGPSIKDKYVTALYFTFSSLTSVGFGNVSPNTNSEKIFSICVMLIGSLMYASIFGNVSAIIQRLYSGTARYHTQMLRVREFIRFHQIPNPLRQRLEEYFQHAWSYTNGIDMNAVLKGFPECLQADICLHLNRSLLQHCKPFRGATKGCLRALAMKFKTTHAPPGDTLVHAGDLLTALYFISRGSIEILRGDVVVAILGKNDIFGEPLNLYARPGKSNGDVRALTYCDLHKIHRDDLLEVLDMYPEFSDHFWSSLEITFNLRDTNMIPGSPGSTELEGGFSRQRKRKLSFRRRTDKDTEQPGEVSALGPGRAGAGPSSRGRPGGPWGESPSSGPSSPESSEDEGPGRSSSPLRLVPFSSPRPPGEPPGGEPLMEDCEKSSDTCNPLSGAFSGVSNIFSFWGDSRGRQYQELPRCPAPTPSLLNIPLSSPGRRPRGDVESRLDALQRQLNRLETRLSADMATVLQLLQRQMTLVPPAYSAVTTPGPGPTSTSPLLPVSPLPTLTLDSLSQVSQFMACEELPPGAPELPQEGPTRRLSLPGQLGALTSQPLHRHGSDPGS

Cytochrome P450 2B6 = target: T2, Cytochrome P450 2B6 (Homo sapiens, UniProt P20813); assay: Inhibition of human recombinant CYP2B6 expressed in baculovirus-infected insect cells preincubated for 15 mins followed by substrate addition measured after 30 mins by luminescence assay; type: ADME; settings: recombinant enzyme, 0.5 h
T2 sequence (P20813 whole entry): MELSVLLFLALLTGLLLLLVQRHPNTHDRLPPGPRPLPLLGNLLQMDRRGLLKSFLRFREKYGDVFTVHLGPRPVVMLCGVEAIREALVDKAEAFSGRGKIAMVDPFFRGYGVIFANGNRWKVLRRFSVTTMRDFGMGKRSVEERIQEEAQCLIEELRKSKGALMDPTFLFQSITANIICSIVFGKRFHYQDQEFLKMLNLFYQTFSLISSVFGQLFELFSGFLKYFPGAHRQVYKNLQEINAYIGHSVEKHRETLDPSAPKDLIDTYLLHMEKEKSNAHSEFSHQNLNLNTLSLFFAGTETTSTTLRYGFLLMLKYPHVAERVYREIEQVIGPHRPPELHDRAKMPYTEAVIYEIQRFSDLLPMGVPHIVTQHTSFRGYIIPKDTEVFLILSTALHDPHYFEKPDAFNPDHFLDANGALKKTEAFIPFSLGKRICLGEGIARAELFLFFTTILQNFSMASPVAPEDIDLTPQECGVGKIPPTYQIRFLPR

Cytochrome P450 1A2 = target: T3, Cytochrome P450 1A2 (Homo sapiens, UniProt P05177); assay: Inhibition of human recombinant CYP1A2 expressed in baculovirus-infected insect cells preincubated for 15 mins followed by substrate addition measured after 30 mins by luminescence assay; type: ADME; settings: recombinant enzyme, 0.5 h
T3 sequence (P05177 whole entry): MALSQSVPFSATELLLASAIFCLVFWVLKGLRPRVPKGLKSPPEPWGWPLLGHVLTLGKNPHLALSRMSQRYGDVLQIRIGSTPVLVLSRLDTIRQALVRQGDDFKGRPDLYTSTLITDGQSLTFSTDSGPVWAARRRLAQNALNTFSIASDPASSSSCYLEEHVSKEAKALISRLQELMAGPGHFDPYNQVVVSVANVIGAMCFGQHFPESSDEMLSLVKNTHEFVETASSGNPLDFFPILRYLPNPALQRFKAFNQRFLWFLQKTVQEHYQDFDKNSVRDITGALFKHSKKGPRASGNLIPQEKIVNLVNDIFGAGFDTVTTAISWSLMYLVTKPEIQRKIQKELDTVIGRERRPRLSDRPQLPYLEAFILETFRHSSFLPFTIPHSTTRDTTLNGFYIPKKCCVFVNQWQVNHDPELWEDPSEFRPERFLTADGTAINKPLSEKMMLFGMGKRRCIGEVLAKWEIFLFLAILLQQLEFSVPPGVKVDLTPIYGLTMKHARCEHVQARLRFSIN

Cytochrome P450 2D6 = Cytochrome P450 2D6 (Homo sapiens, UniProt P10635); assay: Inhibition of human recombinant CYP2D6 expressed in baculovirus-infected insect cells preincubated for 15 mins followed by substrate addition measured after 30 mins by luminescence assay; type: ADME; settings: recombinant enzyme, 0.5 h
Cytochrome P450 2D6, sequence (P10635 whole entry): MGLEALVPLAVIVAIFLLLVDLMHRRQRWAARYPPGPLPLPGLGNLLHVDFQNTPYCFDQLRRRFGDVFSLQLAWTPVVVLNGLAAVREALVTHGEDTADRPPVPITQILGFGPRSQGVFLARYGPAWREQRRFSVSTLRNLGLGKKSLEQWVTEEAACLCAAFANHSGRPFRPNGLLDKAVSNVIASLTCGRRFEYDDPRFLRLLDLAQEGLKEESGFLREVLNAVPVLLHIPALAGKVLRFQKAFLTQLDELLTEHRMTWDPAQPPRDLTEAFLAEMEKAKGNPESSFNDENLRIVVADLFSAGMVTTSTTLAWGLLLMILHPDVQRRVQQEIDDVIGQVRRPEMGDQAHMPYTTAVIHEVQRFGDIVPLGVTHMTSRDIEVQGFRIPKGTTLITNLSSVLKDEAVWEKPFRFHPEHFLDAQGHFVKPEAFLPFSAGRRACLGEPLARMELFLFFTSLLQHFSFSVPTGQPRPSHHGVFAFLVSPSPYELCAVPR

Cytochrome P450 2C9 = Cytochrome P450 2C9 (Homo sapiens, UniProt P11712); assay: Inhibition of human recombinant CYP2C9 expressed in baculovirus-infected insect cells preincubated for 15 mins followed by substrate addition measured after 30 mins by luminescence assay; type: ADME; settings: recombinant enzyme, 0.5 h
Cytochrome P450 2C9, sequence (P11712 whole entry): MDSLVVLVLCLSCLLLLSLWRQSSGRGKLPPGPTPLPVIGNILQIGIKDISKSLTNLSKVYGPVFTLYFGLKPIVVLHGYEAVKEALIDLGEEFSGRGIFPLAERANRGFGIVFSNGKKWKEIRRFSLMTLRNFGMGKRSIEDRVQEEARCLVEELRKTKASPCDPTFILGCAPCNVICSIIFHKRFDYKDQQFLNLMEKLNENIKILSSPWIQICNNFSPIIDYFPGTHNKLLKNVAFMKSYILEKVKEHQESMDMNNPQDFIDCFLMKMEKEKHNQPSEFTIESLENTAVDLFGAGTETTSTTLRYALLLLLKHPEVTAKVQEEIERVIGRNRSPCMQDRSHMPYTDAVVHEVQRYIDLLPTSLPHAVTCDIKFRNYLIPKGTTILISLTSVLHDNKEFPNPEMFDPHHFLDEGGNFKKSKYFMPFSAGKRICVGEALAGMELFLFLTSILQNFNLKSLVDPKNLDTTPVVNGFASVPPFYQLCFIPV

Plasmodium falciparum [3] = assay: Antimalarial activity against chloroquine-resistant Plasmodium falciparum K1 infected in human RBC; type: functional, organism-based
Method in brief: (§1)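 P. falciparum cultured with test drug in human red blood cells for 3 days. Growth read out as hypoxanthine incorporation.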

[4] = Volume of distribution at steady state in NMRI mouse at 1 mg/kg, iv by LC-MS/MS analysis; type: ADME, organism-based; design: dose 1 mg/kg, route intravenous; settings: in vivo, read-out: Vdss
Plasmodium berghei [5] = assay: Antimalarial activity against Plasmodium berghei ANKA expressing GFP infected in po dosed NMRI mouse assessed as reduction in parasitemia administered qd for 4 days measured at 24 hrs after last dose; type: functional
Method in brief: (§2)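 P. berghei-infected mice dosed orally once daily on days 0–3, first dose 4 h postinfection, at 3, 10, 30 and 100 mg/kg/day. Red blood cell parasitemia and plasma exposure measured on day 4, 24 h after last dose; ED50 derived from dose-response; survival then monitored for 26 further days as mean survival days.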

[6] = Oral bioavailability in NMRI mouse at 5 mg/kg by LC-MS/MS analysis; type: ADME, organism-based; settings: in vivo
Plasmodium falciparum [7] = assay: Antimalarial activity against chloroquine, pyrimethamine, cycloguanil-resistant Plasmodium falciparum 7G8; type: functional, organism-based
Plasmodium falciparum [8] = assay: Antimalarial activity against chloroquine, pyrimethamine, quinine-resistant Plasmodium falciparum V1S; type: functional; settings: VS/1
Plasmodium berghei [9] = assay: Antimalarial activity against Plasmodium berghei ANKA expressing GFP infected in NMRI mouse assessed as reduction in parasitemia at 100 mg/kg/day, po qd for 4 days measured at 24 hrs after last dose relative to control; type: functional; design: scale not given: the % may be the effect or the level left; method in brief: as §2
[10] = AUC in NMRI mouse at 1 mg/kg, iv and 5 mg/kg, po by LC-MS/MS analysis; type: ADME, organism-based; settings: plasma
Plasmodium falciparum [11] = assay: Antimalarial activity against chloroquine, pyrimethamine, sulfadoxine and quinine-resistant Plasmodium falciparum W2; type: functional, organism-based
[12] = Cmax in NMRI mouse at 1 mg/kg, iv and 5 mg/kg, po by LC-MS/MS analysis; type: ADME, organism-based; settings: in vivo
Plasmodium falciparum [13] = assay: Antimalarial activity against mefloquine-resistant Plasmodium falciparum TM91C235; type: functional, organism-based
Plasmodium falciparum [14] = assay: Antimalarial activity against drug-sensitive Plasmodium falciparum NF54; type: functional, organism-based
[15] = Terminal half life in NMRI mouse at 5 mg/kg, po by LC-MS/MS analysis; type: ADME, organism-based; design: dose 5 mg/kg, route oral; settings: in vivo, read-out: beta t1/2 (converted)
Plasmodium falciparum [16] = assay: Antimalarial activity against chloroquine and pyrimethamine-resistant Plasmodium falciparum K1; type: functional, organism-based; method in brief: as §1
Plasmodium falciparum [17] = assay: Antimalarial activity against chloroquine, pyrimethamine, sulfadoxine, quinine and mefloquine-sensitive Plasmodium falciparum D6; type: functional, organism-based
Plasmodium berghei [18] = assay: Antimalarial activity against Plasmodium berghei ANKA expressing GFP infected in NMRI mouse assessed as mean survival days at 100 mg/kg/day, po qd for 4 days measured at 24 hrs after last dose; type: functional
Method in brief: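 P. berghei-infected mice dosed orally once daily on days 0–3, starting 4 h postinfection, in groups of 3, 10, 30 and 100 mg/kg/day. Red blood cell parasitemia and plasma exposure measured on day 4, 24 h after the last dose. Mean survival days then monitored over 26 further days.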

Cytochrome P450 3A4, sequence (P08684 whole entry): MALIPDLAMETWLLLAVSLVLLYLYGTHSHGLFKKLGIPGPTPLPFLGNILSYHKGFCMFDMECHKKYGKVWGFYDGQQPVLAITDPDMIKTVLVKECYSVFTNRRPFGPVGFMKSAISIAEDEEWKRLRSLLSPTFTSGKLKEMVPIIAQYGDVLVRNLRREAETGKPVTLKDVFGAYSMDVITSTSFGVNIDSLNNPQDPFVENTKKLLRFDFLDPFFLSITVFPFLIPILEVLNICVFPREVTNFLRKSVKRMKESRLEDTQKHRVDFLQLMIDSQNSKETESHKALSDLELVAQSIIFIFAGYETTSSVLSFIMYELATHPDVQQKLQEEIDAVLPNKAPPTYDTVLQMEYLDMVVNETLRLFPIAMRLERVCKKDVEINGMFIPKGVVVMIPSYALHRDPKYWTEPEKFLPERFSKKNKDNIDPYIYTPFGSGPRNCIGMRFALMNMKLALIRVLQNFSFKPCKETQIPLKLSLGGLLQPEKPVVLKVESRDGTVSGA

With `O[C@@H](CNC1CCCCC1)Cn1c2ccc(Br)cc2c2cc(Br)ccc21` the “inhibition (INH)” value (Cytochrome P450 3A4) was “Active”, the “inhibition (INH)” value (Cytochrome P450 2C8) was “Active” and the Activity (Plasmodium falciparum [1]) was “Active”. For the same compound, the “inhibition (INH)” value (Cytochrome P450 2C19) was “Active”, the “inhibition (INH)” value [2] was “Active” and the “inhibition (INH)” value (Cytochrome P450 2B6) was “Active”. The “inhibition (INH)” value (Cytochrome P450 1A2) was “Active”, the “inhibition (INH)” value (Cytochrome P450 2D6) was “Active” and the “inhibition (INH)” value (Cytochrome P450 2C9) was “Active”.

For `O=C(CN1CCN(CC2CCCCC2)CC1)Cn1c2ccc(Cl)cc2c2cc(Cl)ccc21`, the IC50 (Plasmodium falciparum [1]) was 0.448 µM.

In the case of `CC12CCC(CN(CC(O)Cn3c4ccc(Cl)cc4c4cc(Cl)ccc43)C1)C2(C)C` (stereo not given), the IC50 (Plasmodium falciparum [3]) is reported as 0.057 µM.

In the case of `O[C@H](CNC1CCCCC1)Cn1c2ccc(Br)cc2c2cc(Br)ccc21`, the “inhibition (INH)” value (Cytochrome P450 3A4) is reported as “Active”, the “inhibition (INH)” value (Cytochrome P450 2C8) is reported as “Active” and the Activity (Plasmodium falciparum [1]) is reported as “Active”. The “inhibition (INH)” value (Cytochrome P450 2C19) was “Active”, the “inhibition (INH)” value [2] was “Active” and the “inhibition (INH)” value (Cytochrome P450 2B6) was “Active”. For the same compound, the “inhibition (INH)” value (Cytochrome P450 1A2) was “Active”, the “inhibition (INH)” value (Cytochrome P450 2D6) was “Active” and the “inhibition (INH)” value (Cytochrome P450 2C9) was “Active”.

In the case of `OC(CN1CCN(Cc2ccccc2)CC1)Cn1c2ccccc2c2cc(Cl)ccc21` (stereo not given), the IC50 (Plasmodium falciparum [1]) is reported as 0.165 µM.

With `FC(CN1CCN(CC2CCCCC2)CC1)Cn1c2ccc(Br)cc2c2cc(Br)ccc21` (stereo not given) the IC50 (Plasmodium falciparum [1]) was 0.106 µM.

In the case of `O=C1CN(Cc2ccccc2)CCN1CC(O)Cn1c2ccc(Cl)cc2c2cc(Cl)ccc21` (stereo not given), the IC50 (Plasmodium falciparum [1]) is reported as 0.344 µM.

Work on `Clc1ccc2c(c1)c1cc(Cl)ccc1n2CCCN1CCN(CC2CCCCC2)CC1` yielded an IC50 (Plasmodium falciparum [1]) of 0.707 µM.

Compound `COC(CN1CCN(Cc2ccccc2)CC1)Cn1c2ccccc2c2ccccc21` (stereo not given) has an IC50 (Plasmodium falciparum [1]) of 3.31 µM.

In the case of `OC(CN1CCN(CC2CCCCC2)CC1)Cn1c2ccc(Cl)cc2c2cc(Cl)ccc21` (stereo not given), the Vd [4] is reported as 15 L/kg, the Activity (Plasmodium berghei [5]) is reported as “Dose dependent effect” and the ED50 (Plasmodium berghei [5]) is reported as 34.5 mg/kg/day. For the same compound, the bioavailability [6] was 50%, the Activity (Plasmodium falciparum [7]) was “Active” and the Activity (Plasmodium falciparum [8]) was “Active”. It also gave an Activity (Plasmodium berghei [9]) of 99.93%, an IC50 (Plasmodium falciparum [1]) of 0.016 µM and an AUC [10] of 1580 ng·h/mL. For the same compound, the Activity (Plasmodium falciparum [11]) was “Active”, the Cmax [12] was 135 ng/mL and the Activity (Plasmodium falciparum [13]) was “Active”. For the same compound, the Activity (Plasmodium falciparum [14]) was “Active”, the half-life [15] was 8 h and the Activity (Plasmodium falciparum [16]) was “Active”. The Activity (Plasmodium falciparum [17]) was “Active” and the Activity (Plasmodium berghei [18]) was “Active”.

`OC(CN1CCN(Cc2ccccc2)CC1)Cn1c2ccccc2c2ccccc21` (stereo not given) gave an IC50 (Plasmodium falciparum [1]) of 0.275 µM.

Work on `OC(CN1CCN(Cc2ccccc2)CC1)Cn1c2ccc(Br)cc2c2cc(Br)ccc21` (stereo not given) yielded an IC50 (Plasmodium falciparum [1]) of 0.027 µM.

With `C[C@@H]1CC[C@H]2[C@@H](C)C(=O)O[C@@H]3O[C@@]4(C)CC[C@@H]1[C@]32OO4` [ARTEMISININ] the IC50 (Plasmodium falciparum [3]) was 0.0054 µM.

Reference: ChEMBL document CHEMBL3098117, “Identification and optimization of an aminoalcohol-carbazole series with antimalarial properties” (ACS Med Chem Lett, 2013)
